Variants at the floor of the assay were thinned out.

The labels stand for the following.
B1: tRNA (parent)
chain: GUUCCGUUGGCGUAAUGGUAACGCGUCUCCCUCCUAAGGAGAAGACUGCGGGUUCGAGUCCCGUACGGAACG

This series covers variants of B1. As to the kind of experiment: yeast fitness relative to wild type (ratio to wild type); higher = fitter; tRNA-Arg(CCU), competitive growth, 37 C, YPD. In outline:
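The tRNA-Arg(CCU) gene variants were made by chemical synthesis with a 3% per-site mutation rate at 69 sites and inserted at the native genomic locus of Saccharomyces cerevisiae. After pooling, the strains were competed in YPD at 37°C for 24 hours in six parallel replicates. Gene amplicons from the start population and each end population were read by 100-nucleotide paired-end sequencing, and Darwinian fitness relative to wild type was taken from genotype frequency changes. Genotypes needed ≥ 100 starting reads, and estimates < 0.5 were set to 0.5.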
For GUUCCGUUGGCGUAAUCGCAACGCGUCUCCCUCCUAAGGAGAAGACUGCGGGUUCGAGUCCCGUACGGAACG [G17C U19C], the yeast fitness stood at 0.785.
For the variant GUUCCGUUGGCGUAAUCGUAACGCGUCUCCCUCCUAAGGAGAAGACUGCGGGUUCGAGUCCCGUAAGGAACG [G17C C66A], the yeast fitness amounted to 0.575.
In the case of GUUCCGUUGGCGUAAUCGUAACGCGUCUCCCUCCUAAGGAGAAGACUCCGGGUUCGAGUCCCGUGCGGAACG [G17C G48C A65G] it was 0.562; in that of GUUCCGUUGGCGUAAUCGUAACGCGUCUCCCUCCUAAGGAGAAAACUACGGGUUCGAGUCCCGUACGGAACG [G17C G44A G48A], 0.529; in that of GUUCCGUUGGCGUAAUCGUAACGCGUCUCCCUCCUAAGGAGAACACUGCGGGUUCGAGUCCCGUAUGGAACG [G17C G44C C66U], ≤ 0.5.
For the variant GUUCCGUUGGCGUAAUCGUAACGCGUCUCCCUCCUAAGGAGAAGACUGCGGGUUUGAGUCCCGUACGGUUCG [G17C C55U A69U A70U], the yeast fitness is ≤ 0.5.
For GUUCCGUUGGCGUAAUCGUAACGCGUCUCCCGUCUAAGGAGAAGACUGCGGGUUCAAAUCCCGUACGGAACG [G17C U32G C33U G56A G58A], the yeast fitness is ≤ 0.5.
As for GUUCCGUUGGCGUAAUCGUAACGCGUCACAAUCCUAAGGAGAAGACUGCGGGUUCGAGUGCCGUGCGGAACG [G17C U28A C30A C31A C60G A65G], the yeast fitness was ≤ 0.5.
The value for GUUCCGUUGGCGUAAUCGUAACGCGUCUCCCUCCUAAGCAGAAGUCUGCGGGUUCGACUCCCGUACGGAACG [G17C G39C A45U G58C] was ≤ 0.5.
For the variant GUUCCGUUGGCGUAAUCGUAACGCGUCGCUCUCCUAAGGAGAAGACUGCGGGUUCGAGUCACGUACGGUACG [G17C U28G C30U C61A A69U], the yeast fitness is ≤ 0.5.
The value for GUUCCGUUGGCGUAAUCGUAACGCCUCUGCCUCCUUAGAAGAAGACUGCGGGUUCGAGUCCCGUACGGAACG [G17C G25C C29G A36U G39A] was ≤ 0.5.
The value for GUUCCGUUGGCGUAAUCGUAACCCGUCUCCCUCCUAAGGAGAUGACUGAGGGUUCGAGUCCCGUACGGAACG [G17C G23C A43U C49A] was 0.613; that for GUUCCGUUGGCGUAAUCGUAACGCGCCUCCCUCCUAAGGAGAAGAUUGCGGGUUCGAGUCCCGAACGGAACG [G17C U26C C46U U64A] was ≤ 0.5; that for GUUCCGUUGGCGUAAUCGUAACGCGUCUCCCUCCUAAGGAGAAGACUGCGGCUUCGAGUCACGUAGGGAACG [G17C G52C C61A C66G] was 0.637.
As for GUUCCGUUGGCGUAAUCGUAACCCGUCUCCCUCCUAAGGAGAAGACGGCGGGUUCGAGUCCCGUACGGAACG [G17C G23C U47G], the yeast fitness was ≤ 0.5.
The value for GUUCCGUUGGCGUAAUCGUAACGCGUCUCCCUCCUAAGGAGAAGACUGCGGGUUUGAGUCCCGUACGGUACG [G17C C55U A69U] was ≤ 0.5; that for GUUCCGUUGGCGUAAUCGUAACGCGUCUCCCUCCUAAGGAGAAGACUGCGGGUUCGAGUUCCGUACGGAACG [G17C C60U] was 0.597; that for GUUCCGUUGGCGUAAUCGUAACGCGUCUCCCUCCUAAGGAGAAGACUGCGGGUUCGAGUGCCGUACGGAACG [G17C C60G] was ≤ 0.5.
Take GUUCCGUUGGCGUAAUCCUAACGCGUCUCCCUCCUAAGGAGAAGACUGCGGGUUCGAGUCCCGUACGGUACG [G17C G18C A69U]: the yeast fitness is ≤ 0.5.
For the variant GUUCCGUUGGCGUAAUCGUAACGCGUCUCCCUCCUAAGGAGAAGACUGCGGGUUCGAGUCCCAUAUGGAACG [G17C G63A C66U], the yeast fitness was ≤ 0.5.
The value for GUUCCGUUGGCGUAAUCGUAACCCGUCUCCCUGCUAAGGAGAAGACUGCAGGUUCGAGUCCCGUACGAAACG [G17C G23C C33G G50A G68A] was ≤ 0.5; that for GUUCCGUUGGCGUAAUCGUAACCCGUCUCCCUCCUAAGGAGAUGACUGAGGGUUCGAGUCCCGUAUGGAACG [G17C G23C A43U C49A C66U] was 0.634.
In the case of GUUCCGUUGGCGUAAUCGUAACGCGUCUCCCCCCUAAGGAGAAGACUGCGGGUUCGAGUCCCGUACGGAACG [G17C U32C], the yeast fitness was 0.644.
In the case of GUUCCGUUGGCGUAAUCGUAACGCGUCUCCCUCCUAAGGAGAAGACUGCGGGUUCGAGUACCGUACAGAACG [G17C C60A G67A] it was ≤ 0.5.
The value for GUUCCGUUGGCGUAAUCCUAAAGCGUCUCCCUCCUAAGGAGAAGACUGCGGGUUCGAGUACCGUACGGAACG [G17C G18C C22A C60A] was 0.529; that for GUUCCGUUGGCGUAAUCGUAACGCGUCUCCCUCCUAAAGAGAAGACUGCGGGUUCGAGUCCCGUACGGAACG [G17C G38A] was 0.599; that for GUUCCGUUGGCGUAAUCGCAACGCGUCUCCCUCCUAAGGAGAAGACUGCGGGUUCGAGUCCCGUGCGGAACG [G17C U19C A65G] was 0.573.
On to GUUCCGUUGGCGUAAUCGUAACGCAUCUCCCUCCUAAGGAGAAGACUGAGGGUUCGAGUCCCGUACGGAACG [G17C G25A C49A], for which the yeast fitness is ≤ 0.5.
The value for GUUCCGUUGGCGUAAUCGAAACGGGACUCCCUCUUAAGGAGAAGACUGCGGGUUCGAGUCCCGUACGGUACG [G17C U19A C24G U26A C34U A69U] was ≤ 0.5; that for GUUCCGUUGGCGUAAUCGUAACGCGUCUCCCUCCUAAGGAGAAGACUGCGGGUUCGAGUCCCAUACGGAACG [G17C G63A] was 0.674.
Consider GUUCCGUUGGCGUAAUCGCAACGCGUUUCCCUCCUAAGGAGAAGACUGCGGGUUCGAGUCCCGUCCGGAACG [G17C U19C C27U A65C], for which the yeast fitness worked out at 0.641.
In the case of GUUCCGUUGGCGUAAUCGUAACGCGUCUCCCACCUAAGGAGAAGACUGCGGGUUCGAGUCCCGUAUGGAGCG [G17C U32A C66U A70G] it was ≤ 0.5; in that of GUUCCGUUGGCGUAAUCGUAACGCGUCUCCCUCCUAACGAGAAGACUGCGGCUUCGAGUCCCGUACGGAACG [G17C G38C G52C], ≤ 0.5; in that of GUUCCGUUGGCGUAAUCGUAACCCGUCUCCGUCCUAAGGAGAAGACUGCCGGUUCGAGUACCAUACGGAACG [G17C G23C C31G G50C C60A G63A], ≤ 0.5.
In the case of GUUCCGUUGGCGUAAUCGUAACGCGUCUCCCUCCUAAGGAGAAGACUGCGGGUUUGAGUCCCCUACCGAACG [G17C C55U G63C G67C] it was ≤ 0.5.
The value for GUUCCGUUGGCGUAAUCGUAACGCGUCUCCCUCCUAAGGAGAAGACUGCGGGUUCGAGUCCCGUACGCAACG [G17C G68C] was 0.614; that for GUUCCGUUGGCGUAAUCGUAACGCCUCUCCCUCCUAGGGAGAAGACUGCGGGUUCGAGUCCCGUACGGAACG [G17C G25C A37G] was ≤ 0.5.

For the origin of these results see the RNAGym collection of RNA variant scans (doi:10.1126/science.aae0568).
